Results from ChEMBL document CHEMBL1828518, “Arylazolylthioacetanilide. Part 8: Design, synthesis and biological evaluation of novel 2-(2-(2,4-dichlorophenyl)-2H-1,2,4-triazol-3-ylthio)-N-arylacetamides as potent HIV-1 inhibitors” (Eur J Med Chem, 2011).
Active and inactive are the calls of the source. The rule behind the calls is not given here.

What was measured:
[1] = tested on: Human immunodeficiency virus 1; experiment: Antiviral activity against HIV-1 3B harboring RT F227L and V106A mutant infected in human MT4 cells assessed as inhibition of virus-induced syncytium formation after 5 days by MTT assay; type: functional, organism-based
In short: (§1)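 Exponentially growing MT-4 cells, pelleted and resuspended at 6 × 10⁵ cells/mL, were infected with virus stock at 100-300 CCID50. Test compounds were added at infection as serial fivefold dilutions, in triplicate wells. After 5 days, viability was read by MTT reduction at 540 and 690 nm using the median OD of three wells.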

[2] = tested on: Human immunodeficiency virus 1; experiment: Antiviral activity against HIV-1 3B harboring RT Y188L mutant infected in human MT4 cells assessed as inhibition of virus-induced syncytium formation after 5 days by MTT assay; type: functional, organism-based; in short: as §1
[3] = tested on: Human immunodeficiency virus 1; experiment: Antiviral activity against HIV-1 3B harboring RT K103N and Y181C mutant infected in human MT4 cells assessed as inhibition of virus-induced syncytium formation after 5 days by MTT assay; type: functional, organism-based; in short: as §1
[4] = tested on: Human immunodeficiency virus 1; experiment: Antiviral activity against HIV-1 3B harboring RT K103N mutant infected in human MT4 cells assessed as inhibition of virus-induced syncytium formation after 5 days by MTT assay; type: functional, organism-based; conditions: Human immunodeficiency virus 1, 3B, MT4, 120 h; in short: as §1
[5] = tested on: Human immunodeficiency virus 1; experiment: Antiviral activity against HIV-1 3B harboring RT E138K mutant infected in human MT4 cells assessed as inhibition of virus-induced syncytium formation after 5 days by MTT assay; type: functional, organism-based; conditions: Human immunodeficiency virus 1, 3B, MT4, 120 h; in short: as §1
[6] = tested on: Human immunodeficiency virus 1; experiment: Antiviral activity against HIV-1 3B harboring RT Y181C mutant infected in human MT4 cells assessed as inhibition of virus-induced syncytium formation after 5 days by MTT assay; type: functional, organism-based; in short: as §1
[7] = tested on: Human immunodeficiency virus 1; experiment: Antiviral activity against HIV-1 3B harboring RT L100I mutant infected in human MT4 cells assessed as inhibition of virus-induced syncytium formation after 5 days by MTT assay; type: functional, organism-based; conditions: Human immunodeficiency virus 1, 3B, MT4, 120 h; in short: as §1
[8] = Selectivity index, ratio of CC50 for human MT4 cells to EC50 for HIV-2 ROD infected in human MT4 cells; type: toxicity, cell-based; conditions: uninfected and infected with HIV-2 ROD, read-out: Ratio CC50/EC50
In short: (§2)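 Selectivity index calculated as CC50 divided by EC50. Both values come from MTT readings taken 5 days after infection, on mock-infected and virus-infected MT-4 cells run in parallel.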

[9] = Cytotoxicity against human MT4 cells assessed as cell viability after 5 days by MTT assay; type: cell-based
In short: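 MT-4 cells at 6 × 10⁵ cells/mL, mock-infected with culture medium and run in parallel with the antiviral plates. Test compounds given as serial fivefold dilutions in triplicate wells. After 5 days viability read by MTT reduction to formazan at 540 and 690 nm, using the median OD of three wells.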

[10] = tested on: Human immunodeficiency virus 2; experiment: Antiviral activity against HIV-2 ROD infected in human MT4 cells assessed as inhibition of virus-induced syncytium formation after 5 days by MTT assay; type: functional, organism-based; conditions: Human immunodeficiency virus 2, ISOLATE ROD, MT4, 120 h
In short: (§3)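 MT-4 cells (exponentially growing, spun 5 min at 1000 rpm, resuspended at 6 × 10⁵ cells/mL) infected with HIV-1 IIIB or HIV-2 ROD at 100–300 CCID50. Compounds added at infection in triplicate wells as serial fivefold dilutions, with untreated infected and mock-infected controls. Viability read by MTT at 540 and 690 nm after 5 days, from the median OD of three wells.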

[11] = tested on: Human immunodeficiency virus 1; experiment: Antiviral activity against HIV-1 3B infected in human MT4 cells assessed as inhibition of virus-induced syncytium formation after 5 days by MTT assay; type: functional, organism-based; conditions: Human immunodeficiency virus 1, 3B, MT4, 120 h; in short: as §3
[12] = Selectivity index, ratio of CC50 for human MT4 cells to EC50 for HIV-1 3B infected in human MT4 cells; type: toxicity, cell-based; conditions: uninfected and infected with HIV-1 3B, read-out: Ratio CC50/EC50; in short: as §2
[13] = target: Human immunodeficiency virus type 1 reverse transcriptase (Human immunodeficiency virus 1, UniProt Q72547); experiment: Inhibition of HIV-1 reverse transcriptase assessed as inhibition of biotin-dUTP incorporation […] by colorimetry
In short: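 Purified recombinant HIV-1 RT with a […] template primer. Read-out is colorimetric detection of biotin-dUTP incorporated into the homopolymer template primer, with nucleotides linked to the microtiter plate.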

[14] = tested on: Human immunodeficiency virus 1; experiment: Ratio of EC50 for HIV-1 3B harboring RT K103N mutant infected in human MT4 cells to EC50 for wild type HIV-1 3B infected in human MT4 cells; type: functional
In short: (§4)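 Fold resistance is the EC50 against the drug-resistant strain divided by the EC50 against wild-type HIV-1 IIIB. Both values come from the same MT-4 assay: 5-day infection, MTT viability read-out, and serial fivefold compound dilutions in triplicate wells.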

[15] = tested on: Human immunodeficiency virus 1; experiment: Ratio of EC50 for HIV-1 3B harboring RT E138K mutant infected in human MT4 cells to EC50 for wild type HIV-1 3B infected in human MT4 cells; type: functional; in short: as §4
[16] = tested on: Human immunodeficiency virus 1; experiment: Ratio of EC50 for HIV-1 3B harboring RT L100I mutant infected in human MT4 cells to EC50 for wild type HIV-1 3B infected in human MT4 cells; type: functional; in short: as §4

Row | Compound | inhibition [1] | inhibition [2] | inhibition [3] | EC50 [4] | EC50 [5] | inhibition [6] | EC50 [7] | selectivity ratio [8] | CC50 at 120 h [9] | EC50 [10] | EC50 [11] | selectivity ratio [12] | IC50 [13] | Ratio EC50 [14] | Ratio EC50 [15] | Ratio EC50 [16] | EC50 ([3]; Human immunodeficiency virus 1, 3B, MT4, 120 h)
1 | O=C1Nc2ccc(Cl)cc2[C@@](C#CC2CC2)(C(F)(F)F)O1 [EFAVIRENZ] | inactive | inactive | inactive | 0.108 µM | 0.0055 µM | inactive | 0.054 µM |  |  |  |  |  |  |  |  |  | 
2 | O=c1[nH]cnc2c1ncn2[C@H]1CC[C@@H](CO)O1 [DIDANOSINE] |  |  |  |  |  |  |  | > 13 | > 211 µM | 16 µM | 8.86 µM | > 24 |  |  |  |  | 
3 | CCOC(=O)c1ccc(NC(=O)CSc2ncnn2-c2ccc(Cl)cc2Cl)c(Br)c1 | inactive | inactive | inactive | 9.54 µM | > 38.7 µM | inactive | 10.8 µM | < 1 | 33.1 µM | > 33.1 µM | 4.68 µM | 7 | 297 µM | 1.6 | >6.7 | 1.9 | 
4 | Cc1ccc(NC(=O)CSc2ncnn2-c2ccc(Cl)cc2Cl)c([N+](=O)[O-])c1 |  |  |  |  |  |  |  |  | > 285 µM | > 285 µM | > 285 µM |  |  |  |  |  | 
5 | Nc1ccn([C@H]2CC[C@@H](CO)O2)c(=O)n1 [ZALCITABINE] |  |  |  |  |  |  |  | > 108 | > 94 µM | 0.88 µM | 0.75 µM | > 127 |  |  |  |  | 
6 | O=C(CSc1ncnn1-c1ccc(Cl)cc1Cl)Nc1ccccc1Br | inactive | inactive | inactive | 8.36 µM | 28.2 µM | inactive | 25.7 µM | < 1 | 95.1 µM | > 95.1 µM | 4.85 µM | 20 |  | 1.9 | 6.6 | 6 | 
7 | NS(=O)(=O)c1ccc(NC(=O)CSc2nnc(Br)n2-c2ccc(C3CC3)c3ccccc23)c(Cl)c1 |  |  |  |  |  |  |  |  |  |  |  |  |  |  |  |  | 0.23 µM
8 | CCOC(=O)c1ccc(NC(=O)CSc2ncnn2-c2ccc(Cl)cc2Cl)cc1 |  |  |  |  |  |  |  | < 1 | 22.8 µM | > 22.8 µM | > 22.8 µM | < 1 |  |  |  |  | 
9 | Cc1ccccc1NC(=O)CSc1ncnn1-c1ccc(Cl)cc1Cl |  |  |  |  |  |  |  | < 1 | 106 µM | > 106 µM | 32.4 µM | 3 |  |  |  |  | 
10 | O=C(CSc1ncnn1-c1ccc(Cl)cc1Cl)Nc1ccc(Cl)cc1Br |  |  |  |  |  |  |  | < 1 | 189 µM | > 189 µM | > 189 µM | < 1 |  |  |  |  | 
11 | COC(=O)c1ccc(NC(=O)CSc2ncnn2-c2ccc(Cl)cc2Cl)c(Br)c1 | inactive | inactive | inactive | 7.73 µM | ≥ 15.2 µM | inactive | 6.95 µM | < 1 | 59.3 µM | > 59.3 µM | 4.13 µM | 14 | 385 µM | 2.2 | >=4.3 | 2 | 
12 | Cc1ccnc2c1NC(=O)c1cccnc1N2C1CC1 [NEVIRAPINE] | inactive | inactive | inactive | 7.25 µM | 0.18 µM | inactive | 1.92 µM |  | > 15 µM | > 15 µM | 0.19 µM |  |  |  |  |  | 
13 | O=C(CSc1ncnn1-c1ccc(Cl)cc1Cl)Nc1ccccc1Cl | inactive | inactive | inactive | 16.1 µM | 20.9 µM | inactive | 21.4 µM | < 1 | 29.1 µM | > 29.1 µM | 6.21 µM | 5 |  | 2.8 | 3.6 | 3.7 | 
14 | CC(C)Nc1cccnc1N1CCN(C(=O)c2cc3cc(NS(C)(=O)=O)ccc3[nH]2)CC1.CS(=O)(=O)O [DELAVIRDINE MESYLATE] | inactive | inactive | inactive | 1.72 µM | 0.06 µM | inactive | 2.23 µM |  |  |  |  |  |  | 52.8 | 1.9 | 68.3 | 
15 | Cc1cc(C#N)cc(C)c1Oc1nc(Nc2ccc(C#N)cc2)nc(N)c1Br [ETRAVIRINE] | inactive | inactive | inactive | 0.00184 µM | 0.008 µM | inactive | 0.0046 µM |  |  |  |  |  |  | 0.62 | 2.6 | 1.54 | 
16 | O=C(CSc1ncnn1-c1ccc(Cl)cc1Cl)Nc1ccccc1[N+](=O)[O-] | inactive | inactive | inactive | 7.42 µM | 9.45 µM | inactive | 8.51 µM | < 1 | 187 µM | > 187 µM | 2.78 µM | 67 | > 471 µM | 1.8 | 2.3 | 2.1 | 
17 | O=C(CSc1ncnn1-c1ccc(Cl)cc1Cl)Nc1ccc(Cl)cc1Cl |  |  |  |  |  |  |  | < 1 | 172 µM | > 172 µM | 34.4 µM | 5 |  |  |  |  | 
18 | Cc1cn([C@H]2C[C@H](N=[N+]=[N-])[C@@H](CO)O2)c(=O)[nH]c1=O [ZIDOVUDINE] | inactive | inactive | inactive | 0.011 µM | 0.02 µM | inactive | 0.0049 µM | > 28300 | > 88.3 µM | 0.0033 µM | 0.0076 µM | > 11600 |  | 0.71 | 1.4 | 0.32 | 
19 | COC(=O)c1ccc(NC(=O)CSc2ncnn2-c2ccc(Cl)cc2Cl)cc1 |  |  |  |  |  |  |  | < 1 | 26.3 µM | > 26.3 µM | > 26.3 µM | < 1 |  |  |  |  | 
20 | O=C(CSc1ncnn1-c1ccc(Cl)cc1Cl)Nc1ccccc1F |  |  |  |  |  |  |  | < 1 | 38.4 µM | > 38.4 µM | > 38.4 µM | < 1 |  |  |  |  | 
21 | O=C(CSc1ncnn1-c1ccc(Cl)cc1Cl)Nc1cccnc1Cl | inactive | inactive | inactive | 10.5 µM | 6.79 µM | inactive | 15.4 µM | < 1 | 98.5 µM | > 98.5 µM | 4.99 µM | 20 |  | 2.8 | 4.3 | 4.4 | 
22 | CC(=O)c1ccc(NC(=O)CSc2ncnn2-c2ccc(Cl)cc2Cl)c(Br)c1 |  |  |  |  |  |  |  | < 1 | 114 µM | > 114 µM | > 114 µM | < 1 |  |  |  |  | 
23 | Cc1ccc(NC(=O)CSc2ncnn2-c2ccc(Cl)cc2Cl)c(Br)c1 |  |  |  |  |  |  |  |  | > 184 µM | > 184 µM | > 184 µM |  |  |  |  |  | 
